Data taken from ChEMBL document CHEMBL1121573, “2-(Aminomethyl)phenols, a new class of saluretic agents. 1. Effects of nuclear substitution” (J Med Chem, 1980).

Columns and labels:
Rattus norvegicus [1] = test: Evaluated for salidiuretic activity measured as sodium ion excretion in Rat, administered orally at a dose of 50 mg/kg; format: functional, Urine; parameters: unit not given beside the values; details: route oral
How it was run: (§1)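 Female Charles-River rats (150–170 g), overnight on sugar diet with water ad libitum. Compound dissolved in DMF, diluted with water containing Tween 80 (final 4% DMF), given po in 5.0 mL; concurrent vehicle placebo. Three rats per metabolism cage; 0–5 h urine analysed for Na+, K+, Cl-. Values: mequiv × 100 per cage, geometric means of three cages per dose; scored 0–6 by Na+.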

Rattus norvegicus [2] = test: Oral diuretic activity was evaluated by measuring Cl- excretion in Rat at 9 mg/kg […] (0-5 hr); format: ADME, organism-based, Urine; parameters: dose 9 mg/kg; details: in vivo
How it was run: (§2)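 Female Charles-River rats (150–170 g) were kept overnight on a sugar diet with water ad libitum. Test substance was dissolved in DMF and diluted with water containing Tween 80 to a final 4% DMF vehicle, then given po in 5.0 mL. Rats were housed three per metabolism cage, and 0–5 h urine was assayed for Na⁺, K⁺ and Cl⁻ alongside concurrent placebo groups. Values are mequiv × 100 per cage, geometric means of three cages per dose.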

Canis familiaris [3] = test: Oral diuretic activity was evaluated by measuring Cl- excretion in dog at 5 mg/kg after […] (0-6 hr); format: ADME, organism-based, Canis lupus familiaris, Urine; parameters: dose 5 mg/kg, route intraperitoneal; details: in vivo
Rattus norvegicus [4] = test: Oral diuretic activity was evaluated by measuring K+ excretion in Rat at 9 mg/kg […] (0-5 hr); format: ADME, organism-based, Urine; parameters: dose 9 mg/kg; how it was run: as §2
Rattus norvegicus [5] = test: Oral diuretic activity was evaluated by measuring Cl- excretion in Rat at 81 mg/kg after po administration (0-5 hr); details: in vivo
Canis familiaris [6] = test: Oral diuretic activity was evaluated by measuring Na+ excretion in dog at 10 mg/kg after ip administration (0-6 hr); format: ADME, organism-based, Canis lupus familiaris, Urine; parameters: dose 10 mg/kg, route intraperitoneal; details: in vivo
How it was run: (§3)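 Spontaneous urine was pooled with bladder urine collected by catheterization at 6 h. Volume was measured and Na+, K+ and Cl− were determined by standard methods. Values are geometric means.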

Rattus norvegicus [7] = test: Maximum fall in mean arterial blood pressure was measured in SH rats when compound was administered at 30 mg/kg perorally; format: functional; details: route oral
Rattus norvegicus [8] = test: Oral diuretic activity was evaluated by measuring Cl- excretion in Rat at 27 mg/kg […] (0-5 hr); format: ADME, organism-based, Urine; parameters: dose 27 mg/kg; details: in vivo
Canis familiaris [9] = test: Oral diuretic activity was evaluated by measuring K+ excretion in dog at 10 mg/kg after ip administration (0-6 hr); format: ADME, organism-based, Canis lupus familiaris, Urine; parameters: dose 10 mg/kg, route intraperitoneal; details: in vivo; how it was run: as §3
[10] = Compound administered orally at a dose of 5 mg/kg was evaluated for salidiuretic activity measured as sodium ion excretion in Rat; format: organism-based; parameters: dose 5 mg/kg; details: Urine; how it was run: as §1
Rattus norvegicus [11] = test: Oral diuretic activity was evaluated by measuring Na+ excretion in Rat at 81 mg/kg […] (0-5 hr); format: ADME, organism-based, Urine; parameters: dose 81 mg/kg; details: in vivo
[12] = Evaluated for salidiuretic activity measured as sodium ion excretion in Rat, administered orally at a dose of 16.5 mg/kg; format: organism-based; parameters: dose 16.5 mg/kg; details: Urine; how it was run: as §1
Rattus norvegicus [13] = test: Oral diuretic activity was evaluated by measuring K+ excretion in Rat at 81 mg/kg after […] (0-5 hr); format: ADME, organism-based, Urine; parameters: dose 81 mg/kg; how it was run: as §2
Rattus norvegicus [14] = test: Maximum fall in mean arterial blood pressure was measured in SH rats when compound was administered at 7.5 mg/kg perorally; format: functional; details: route oral
Rattus norvegicus [15] = test: Compound administered orally at a dose of 81 mg/kg was evaluated for salidiuretic activity measured as sodium ion excretion in Rat; format: ADME, organism-based, Urine; parameters: dose 81 mg/kg, route oral; details: in vivo, po; how it was run: as §1
Canis familiaris [16] = test: Oral diuretic activity was evaluated by measuring Cl- excretion in dog at 10 mg/kg after […] (0-6 hr); format: ADME, organism-based, Canis lupus familiaris, Urine; parameters: dose 10 mg/kg, route intraperitoneal; details: in vivo
Canis familiaris [17] = test: Salidiuretic activity in dog following i.v. dosing at 5 mg/kg; format: functional, Canis lupus familiaris, Urine; parameters: unit not given beside the values; details: route intravenous
How it was run: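 Conditioned female mongrel dogs, postabsorptive, got a 500 mL oral water load 1 h before pentobarbital anesthesia (30 mg/kg iv). After replicate 15-min control collections, compound was given as an iv stat injection.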

Rattus norvegicus [18] = test: Maximum fall in mean arterial blood pressure was measured in SH rats when compound was administered at 3.75 mg/kg perorally; format: functional; details: route oral
Canis familiaris [19] = test: Oral diuretic activity was evaluated by measuring K+ excretion in dog at 5 mg/kg after ip administration (0-6 hr); format: ADME, organism-based, Canis lupus familiaris, Urine; parameters: dose 5 mg/kg, route intraperitoneal; details: in vivo; how it was run: as §3
Canis familiaris [20] = test: Oral diuretic activity was evaluated by measuring K+ excretion in dog at 1 mg/kg after ip administration (0-6 hr); format: ADME, organism-based, Canis lupus familiaris, Urine; parameters: dose 1 mg/kg, route intraperitoneal; details: in vivo; how it was run: as §3
Rattus norvegicus [21] = test: Oral diuretic activity was evaluated by measuring Na+ excretion in Rat at 9 mg/kg after […] (0-5 hr); format: ADME, organism-based, Urine; parameters: dose 9 mg/kg; details: in vivo, ip
How it was run: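 Female Charles-River rats (150–170 g) were kept overnight on a sugar diet with water ad libitum. Compound was dissolved in DMF, then diluted with water containing Tween 80 (3 drops/100 mL) to a final 4% DMF, and given po in 5.0 mL. Rats were housed three per metabolism cage. Urine from 0–5 h was analysed for Na+, K+ and Cl−, with concurrent placebo controls. Values are mequiv × 100 per cage, geometric mean of three cages per dose.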

Canis familiaris [22] = test: Oral diuretic activity was evaluated by measuring Na+ excretion in dog at 5 mg/kg after ip administration (0-6 hr); format: ADME, organism-based, Canis lupus familiaris, Urine; parameters: dose 5 mg/kg, route intraperitoneal; details: in vivo; how it was run: as §3
Canis familiaris [23] = test: Oral diuretic activity was evaluated by measuring Na+ excretion in dog at 1 mg/kg after ip administration (0-6 hr); format: ADME, organism-based, Canis lupus familiaris, Urine; parameters: dose 1 mg/kg, route intraperitoneal; details: in vivo; how it was run: as §3
Rattus norvegicus [24] = test: Oral diuretic activity was evaluated by measuring K+ excretion in Rat at 27 mg/kg […] (0-5 hr); format: ADME, organism-based, Urine; parameters: dose 27 mg/kg; how it was run: as §2

Diuretic activity (Rattus norvegicus [2]): 0.22
Diuretic activity (Canis familiaris [3]): 37
Diuretic activity (Rattus norvegicus [4]): 0.14
Diuretic activity (Rattus norvegicus [5]): 3.7
Diuretic activity (Canis familiaris [6]): 35
Diuretic activity (Rattus norvegicus [8]): 2.13
Diuretic activity (Canis familiaris [9]): 8.4
Diuretic activity (Rattus norvegicus [11]): 2.44
Diuretic activity (Rattus norvegicus [13]): 0.77
Diuretic activity (Rattus norvegicus [15]): 2.9
Diuretic activity (Canis familiaris [16]): 43.8
Diuretic activity (Canis familiaris [19]): 7.3
Diuretic activity (Canis familiaris [20]): 4.1
Diuretic activity (Rattus norvegicus [21]): 0.07
Diuretic activity (Canis familiaris [22]): 28.2
Diuretic activity (Canis familiaris [23]): 11.4
Diuretic activity (Rattus norvegicus [24]): 0.55
Compound: NS(=O)(=O)c1cc(C(=O)O)c(NCc2ccco2)cc1Cl [FUROSEMIDE]
Diuretic activity (Rattus norvegicus [1]): 2.4
MAP (Rattus norvegicus [7]): 12 mmHg
Diuretic activity [10]: 0.5
Diuretic activity [12]: 1.4
MAP (Rattus norvegicus [14]): 10 mmHg
Diuretic activity (Canis familiaris [17]): 250
MAP (Rattus norvegicus [18]): 12 mmHg
